Experiments:
Type in all cases: functional
[1] = organism: Homo sapiens; test: Percent formation of compound upon incubation of 15 for 60 minutes with human P450 reductase microsomes in hypoxic condition in presence of NADPH and pCMBA at a concentration of 2 mM
In short: (§1)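 Human or rat P450 reductase microsomes at 1 mg/mL protein, substrate 0.25 mM and cofactor 0.5 mM; pCMBA 2 mM where stated. Anaerobic samples purged with nitrogen 15–20 min in septum-sealed vials. 60 min at 37 °C, stopped with ice-cold methanol. Ketone metabolite quantified by HPLC (C-18, methanol/water 50:50, UV 254 nm) as percent of equimolar substrate. Mean of two experiments.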

[2] = organism: Rattus norvegicus; test: Percent formation of compound upon incubation of 15 with phenobarbit-induced rat liver microsomal fraction in hypoxic condition in presence of pCMBA at a concentration of 2 mM
In short: (§2)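 Phenobarbital-induced rat liver microsomes; inhibitors SKF-525A (in methanol) or pCMBA (in DMF) at 0–4 mM final. pCMBA preincubated 30 min before NADPH; SKF-525A incubated 15 min with microsomes and NADPH. Hypoxic samples nitrogen-purged. Substrate 2.5 mM added, 30 min at 37 °C. Ketone metabolite by HPLC at 254 nm as percent of substrate; % inhibition relative to no inhibitor. Mean of two experiments.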

[3] = organism: Rattus norvegicus; test: Percent formation of compound upon incubation of 15 with phenobarbit-induced rat liver microsomal fraction in oxic condition in presence of SKF-525A at a concentration of 1 mM; in short: as §2
[4] = organism: Rattus norvegicus; test: Tested for formation of compound upon incubation of compound 15 for 30 minutes with rat liver subcellular fractions in oxic condition in the presence of NADPH
In short: (§3)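 Phenobarbital-induced rat liver S-9 fraction (2 mL) with 5 mM cofactor (NADPH, NADH, benzaldehyde or 2-hydroxypyrimidine), substrate 2.5 mM final, added in methanol/water 50:50; aerobic, 30 min at 37 °C. Quenched with ice-cold methanol, proteins spun down, supernatant analysed by reverse-phase C-18 HPLC, UV 254 nm; ketone metabolite given as percent of equimolar substrate; three experiments.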

[5] = organism: Rattus norvegicus; test: Percent formation of compound upon incubation of 15 with phenobarbit-induced rat liver microsomal fraction in oxic condition in presence of SKF-525A at a concentration of 2 mM; in short: as §2
[6] = organism: Rattus norvegicus; test: Percent formation of compound upon incubation of 15 with phenobarbit-induced rat liver microsomal fraction in oxic condition in presence of pCMBA at a concentration of 2 mM; in short: as §2
[7] = organism: Rattus norvegicus; test: Percent inhibition of formation of compound upon incubation of 15 with phenobarbit-induced rat liver microsomal fraction in oxic condition in presence of SKF-525A at a concentration of 2 mM; in short: as §2
[8] = organism: Rattus norvegicus; test: Percent inhibition of formation of compound upon incubation of 15 with phenobarbit-induced rat liver microsomal fraction in oxic condition in presence of SKF-525A at a concentration of 4 mM; in short: as §2
[9] = organism: Rattus norvegicus; test: Tested for formation of compound upon incubation of compound 15 for 30 minutes with rat liver cystolic fractions in oxic condition in the absence of cofactor
In short: (§4)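 Phenobarbital-induced rat liver S-9, microsomal or cytosolic fraction with 5 mM cofactor (NADPH, NADH, benzaldehyde or 2-hydroxypyrimidine) or none. Substrate 2.5 mM final, added from methanol/water 50:50. Hypoxic vials purged with nitrogen 15–20 min. 30 min at 37 °C, quenched with ice-cold methanol. Ketone metabolite by HPLC at 254 nm as percent of equimolar substrate.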

[10] = organism: Rattus norvegicus; test: Tested for formation of compound upon incubation of compound 15 for 30 minutes with rat liver cystolic fractions in oxic condition in the presence of NADPH; in short: as §4
[11] = organism: Rattus norvegicus; test: Tested for formation of compound upon incubation of compound 15 for 30 minutes with rat liver microsomal fractions in hypoxic condition in the absence of cofactor; in short: as §4
[12] = organism: Rattus norvegicus; test: Tested for formation of compound upon incubation of compound 15 for 30 minutes with rat liver microsomal fractions in hypoxic condition in the presence of NADPH; in short: as §4
[13] = organism: Rattus norvegicus; test: Tested for formation of compound upon incubation of compound 15 for 30 minutes with rat liver subcellular fractions in oxic condition in the presence of NADH; in short: as §3
[14] = organism: Rattus norvegicus; test: Percent formation of compound upon incubation of 15 with phenobarbit-induced rat liver microsomal fraction in hypoxic condition in presence of SKF-525A at a concentration of 2 mM; in short: as §2
[15] = organism: Rattus norvegicus; test: Percent formation of compound upon incubation of 15 with phenobarbit-induced rat liver microsomal fraction in hypoxic condition in presence of pCMBA at a concentration of 0 mM; in short: as §2
[16] = organism: Rattus norvegicus; test: Percent formation of compound upon incubation of 15 with phenobarbit-induced rat liver microsomal fraction in hypoxic condition in presence of pCMBA at a concentration of 1 mM; in short: as §2
[17] = organism: Rattus norvegicus; test: Tested for formation of compound upon incubation of compound 15 for 30 minutes with uninduced rat liver S-9 fractions in oxic condition in the presence of NADPH
In short: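 Uninduced rat liver S-9 (22.5 mg/mL protein, 2 mL) with 5 mM NADPH or no cofactor, substrate 2.5 mM final; hypoxic samples nitrogen-purged 15–20 min in septum-sealed vials, else aerobic; 30 min at 37 °C. Methanol quench, centrifugation, C-18 HPLC with UV 254 nm; metabolite as percent of equimolar substrate. NADPH runs three experiments, no-cofactor runs two.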

[18] = organism: Rattus norvegicus; test: Tested for formation of compound upon incubation of compound 15 for 30 minutes with rat liver microsomal fractions in oxic condition in the absence of cofactor; in short: as §4
[19] = organism: Rattus norvegicus; test: Tested for formation of compound upon incubation of compound 15 for 30 minutes with rat liver subcellular fractions in hypoxic condition in the presence of 2-hydroxypyrimidine; in short: as §4
[20] = organism: Rattus norvegicus; test: Percent inhibition of formation of compound upon incubation of 15 with phenobarbit-induced rat liver microsomal fraction in hypoxic condition in presence of pCMBA at a concentration of 0 mM; in short: as §2
[21] = organism: Rattus norvegicus; test: Percent inhibition of formation of compound upon incubation of 15 with phenobarbit-induced rat liver microsomal fraction in hypoxic condition in presence of pCMBA at a concentration of 1 mM; in short: as §2
[22] = organism: Rattus norvegicus; test: Percent inhibition of formation of compound upon incubation of 15 with phenobarbit-induced rat liver microsomal fraction in hypoxic condition in presence of pCMBA at a concentration of 2 mM; in short: as §2
[23] = organism: Rattus norvegicus; test: Percent inhibition of formation of compound upon incubation of 15 with phenobarbit-induced rat liver microsomal fraction in oxic condition in presence of pCMBA at a concentration of 2 mM; in short: as §2
[24] = organism: Rattus norvegicus; test: Percent inhibition of formation of compound upon incubation of 15 with phenobarbit-induced rat liver microsomal fraction in hypoxic condition in presence of SKF-525A at a concentration of 0 mM; in short: as §2
[25] = organism: Rattus norvegicus; test: Percent inhibition of formation of compound upon incubation of 15 with phenobarbit-induced rat liver microsomal fraction in hypoxic condition in presence of SKF-525A at a concentration of 1 mM; in short: as §2
[26] = organism: Rattus norvegicus; test: Percent inhibition of formation of compound upon incubation of 15 with phenobarbit-induced rat liver microsomal fraction in oxic condition in presence of SKF-525A at a concentration of 0 mM; in short: as §2
[27] = organism: Rattus norvegicus; test: Percent formation of compound upon incubation of 15 for 60 minutes with rat P450 reductase microsomes in hypoxic condition in presence of NADPAH; in short: as §1
[28] = organism: Rattus norvegicus; test: Percent formation of compound upon incubation of 15 with phenobarbit-induced rat liver microsomal fraction in hypoxic condition in presence of SKF-525A at a concentration of 4 mM; in short: as §2

- Formation [1]: 0.6%
- Formation [27]: 1.7%
SMILES: CCC(=O)c1ccccc1O
- Formation [2]: 1.2%
- Formation [3]: 36.9%
- Formation [4]: 80.9%
- Formation [5]: 38.5%
- Formation [6]: 0.5%
- inhibition [7]: 14%
- inhibition [8]: 40%
- Formation [9]: 0.4%
- Formation [10]: 0.7%
- Formation [11]: 0.4%
- Formation [12]: 93%
- Formation [13]: 14.8%
- Formation [14]: 50.3%
- Formation [15]: 93.2%
- Formation [16]: 0.7%
- Formation [17]: 9.1%
- Formation [18]: 0.6%
- Formation [19]: 0.5%
- inhibition [20]: 0%
- inhibition [21]: 99%
- inhibition [22]: 99%
- inhibition [23]: 99%
- inhibition [24]: 0%
- inhibition [25]: 23%
- inhibition [26]: 0%
- Formation [28]: 45%

Reference: ChEMBL document CHEMBL1145922, “1,2-benzisoxazole phosphorodiamidates as novel anticancer prodrugs requiring bioreductive activation” (J Med Chem, 2003)
